Source: ChEMBL document CHEMBL1781995, “Acenaphtho[1,2-b]pyrrole-based selective fibroblast growth factor receptors 1 (FGFR1) inhibitors: design, synthesis, and biological activity” (J Med Chem, 2011)
Calls of active or inactive are those of the source. The rule behind the calls is not given here.

Key:
BXPC-3 = test: Antiproliferative activity against human BxPC3 cells expressing FGFR after 72 hrs by SRB assay; assay type: functional, cell-based; settings: BXPC-3, 72 h
Outline: (§1)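 Cells seeded and grown 24 h, then exposed to increasing compound concentrations for 72 h without medium change. Fixed with cold 10% TCA 1 h at 4 °C, stained 15 min with 4 mg/mL SRB in 1% acetic acid, rinsed, dye dissolved in 10 mM Tris base, A515 read. Inhibition = (1 − A515treated/A515control)×100; IC50 by Logit method from at least three independent tests.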

[1] = target: T1, Fibroblast growth factor receptor 1 (Homo sapiens, UniProt P11362); test: Inhibition of FGFR1 using poly(Glu-Tyr)4:1 as substrate after 60 mins by ELISA
Target sequence in this assay (P11362 whole entry): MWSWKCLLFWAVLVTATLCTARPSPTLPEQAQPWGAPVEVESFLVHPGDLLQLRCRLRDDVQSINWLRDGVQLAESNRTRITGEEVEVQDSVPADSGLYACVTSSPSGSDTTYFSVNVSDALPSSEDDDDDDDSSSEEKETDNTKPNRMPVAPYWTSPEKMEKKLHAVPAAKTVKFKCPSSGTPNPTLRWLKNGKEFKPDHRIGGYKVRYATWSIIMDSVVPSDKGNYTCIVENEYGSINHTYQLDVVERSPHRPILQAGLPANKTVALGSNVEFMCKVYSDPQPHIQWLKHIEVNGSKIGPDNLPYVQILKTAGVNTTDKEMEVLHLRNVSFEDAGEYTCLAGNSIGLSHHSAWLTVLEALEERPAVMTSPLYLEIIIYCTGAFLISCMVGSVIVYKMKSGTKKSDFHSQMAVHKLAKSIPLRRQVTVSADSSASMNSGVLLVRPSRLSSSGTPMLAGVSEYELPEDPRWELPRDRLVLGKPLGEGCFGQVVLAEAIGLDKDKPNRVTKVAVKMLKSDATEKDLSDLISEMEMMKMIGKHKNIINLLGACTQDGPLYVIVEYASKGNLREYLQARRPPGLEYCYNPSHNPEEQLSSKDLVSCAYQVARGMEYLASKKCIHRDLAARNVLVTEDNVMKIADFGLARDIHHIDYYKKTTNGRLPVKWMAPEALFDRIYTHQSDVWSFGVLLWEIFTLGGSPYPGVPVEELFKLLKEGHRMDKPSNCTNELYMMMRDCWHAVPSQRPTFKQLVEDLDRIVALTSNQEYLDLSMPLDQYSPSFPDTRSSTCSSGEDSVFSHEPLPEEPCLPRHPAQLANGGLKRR

T-24 = test: Antiproliferative activity against human T24 cells expressing FGFR after 72 hrs by SRB assay; assay type: functional, cell-based; settings: T-24, 72 h; outline: as §1
WI-38 = test: Antiproliferative activity against human WI38 cells expressing FGFR after 72 hrs by SRB assay; assay type: cell-based; settings: WI-38, 72 h; outline: as §1
[2] = target: T1, Fibroblast growth factor receptor 1; test: Inhibition of FGFR1 in human BxPC3 cells assessed as reduction of Akt phosphorylation at 10 uM after 12 hrs by Western blot analysis; assay type: cell-based; settings: BXPC-3
Outline: (§2)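 BxPC3 cells plated at 3 × 10^5 per well, serum-starved 24 h, then treated 12 h with compound (1.25, 2.5, 5, 10 μM). Whole-cell lysates run on 10% SDS-PAGE and immunoblotted for phospho-FGFR1 (Tyr653/654), phospho-Erk1/2 (T202/Y204), phospho-Akt and totals, with GAPDH loading control.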
Target sequence in this assay (P11362 22-822 limits assumed): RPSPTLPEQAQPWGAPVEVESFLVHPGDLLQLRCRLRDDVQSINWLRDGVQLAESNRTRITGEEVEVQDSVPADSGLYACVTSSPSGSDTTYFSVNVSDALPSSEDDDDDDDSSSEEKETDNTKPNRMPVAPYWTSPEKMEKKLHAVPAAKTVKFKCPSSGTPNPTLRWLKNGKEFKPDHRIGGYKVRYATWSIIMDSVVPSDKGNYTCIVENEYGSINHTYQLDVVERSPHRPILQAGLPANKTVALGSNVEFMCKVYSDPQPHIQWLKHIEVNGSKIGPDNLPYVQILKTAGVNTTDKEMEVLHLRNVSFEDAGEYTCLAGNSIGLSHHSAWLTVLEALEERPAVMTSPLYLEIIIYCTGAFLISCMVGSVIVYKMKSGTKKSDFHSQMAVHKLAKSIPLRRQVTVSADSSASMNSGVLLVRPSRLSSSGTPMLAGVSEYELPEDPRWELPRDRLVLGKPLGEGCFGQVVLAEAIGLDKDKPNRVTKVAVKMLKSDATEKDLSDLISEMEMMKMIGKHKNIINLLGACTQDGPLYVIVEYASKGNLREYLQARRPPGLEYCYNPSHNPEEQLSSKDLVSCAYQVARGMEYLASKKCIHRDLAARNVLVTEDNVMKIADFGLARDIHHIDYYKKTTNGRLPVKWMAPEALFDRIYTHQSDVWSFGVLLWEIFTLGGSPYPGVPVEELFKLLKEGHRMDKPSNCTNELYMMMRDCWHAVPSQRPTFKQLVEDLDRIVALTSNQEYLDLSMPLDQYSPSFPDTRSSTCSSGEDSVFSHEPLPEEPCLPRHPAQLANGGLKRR

[3] = target: T1, Fibroblast growth factor receptor 1; test: Inhibition of FGFR1 in human BxPC3 cells assessed as reduction of Erk1/2 phosphorylation after 12 hrs by Western blot analysis; assay type: cell-based; settings: BXPC-3; outline: as §2
Target sequence in this assay (P11362 22-822 limits assumed): as above

Calf thymus DNA = test: Binding affinity to calf thymus DNA at 20 uM by circular dichroism assay; assay type: nucleic-acid assay; settings: Bos taurus
[4] = target: Proto-oncogene tyrosine-protein kinase receptor Ret (Homo sapiens, UniProt P07949); test: Inhibition of RET expressed in Bac-to-Bac Baculovirus expression system using poly(Glu-Tyr)4:1 as substrate after 60 mins by ELISA
Outline: (§3)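 Wells precoated with 20 μg/mL poly(Glu,Tyr)4:1. Detected with PY99 anti-phosphotyrosine, then HRP anti-mouse IgG and o-phenylenediamine/H2O2; stopped with H2SO4, A490. Duplicates per concentration; IC50 from inhibition curves, at least three independent tests.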

[5] = target: Platelet-derived growth factor receptor beta (Homo sapiens, UniProt P09619); test: Inhibition of PDGFRbeta using poly(Glu-Tyr)4:1 as substrate after 60 mins by ELISA; outline: as §3
[6] = target: Vascular endothelial growth factor receptor 1 (Homo sapiens, UniProt P17948); test: Inhibition of VEGFR1 using poly(Glu-Tyr)4:1 as substrate measured after 60 mins by ELISA; outline: as §3
Ephrin type-A receptor 2 = Ephrin type-A receptor 2 (Homo sapiens, UniProt P29317); test: Inhibition of EphA2 expressed in Bac-to-Bac Baculovirus expression system using poly(Glu-Tyr)4:1 as substrate after 60 mins by ELISA; outline: as §3
[7] = target: Fibroblast growth factor receptor 2 (Homo sapiens, UniProt P21802); test: Inhibition of FGFR2 using poly(Glu-Tyr)4:1 as substrate after 60 mins by ELISA; outline: as §3
[8] = target: Macrophage-stimulating protein receptor (Homo sapiens, UniProt Q04912); test: Inhibition of RON expressed in Bac-to-Bac Baculovirus expression system using poly(Glu-Tyr)4:1 as substrate after 60 mins by ELISA; outline: as §3
[9] = target: Mast/stem cell growth factor receptor Kit (Homo sapiens, UniProt P10721); test: Inhibition of c-kit expressed in Bac-to-Bac Baculovirus expression system using poly(Glu-Tyr)4:1 as substrate after 60 mins by ELISA; outline: as §3
[10] = target: Proto-oncogene tyrosine-protein kinase Src (Homo sapiens, UniProt P12931); test: Inhibition of c-Src expressed in Bac-to-Bac Baculovirus expression system using poly(Glu-Tyr)4:1 as substrate after 60 mins by ELISA; outline: as §3
Ephrin type-B receptor 2 = target: T2, Ephrin type-B receptor 2 (Homo sapiens, UniProt P29323); test: Inhibition of EphB2 expressed in Bac-to-Bac Baculovirus expression system using poly(Glu-Tyr)4:1 as substrate after 60 mins by ELISA; outline: as §3
T2 sequence (P29323 whole entry): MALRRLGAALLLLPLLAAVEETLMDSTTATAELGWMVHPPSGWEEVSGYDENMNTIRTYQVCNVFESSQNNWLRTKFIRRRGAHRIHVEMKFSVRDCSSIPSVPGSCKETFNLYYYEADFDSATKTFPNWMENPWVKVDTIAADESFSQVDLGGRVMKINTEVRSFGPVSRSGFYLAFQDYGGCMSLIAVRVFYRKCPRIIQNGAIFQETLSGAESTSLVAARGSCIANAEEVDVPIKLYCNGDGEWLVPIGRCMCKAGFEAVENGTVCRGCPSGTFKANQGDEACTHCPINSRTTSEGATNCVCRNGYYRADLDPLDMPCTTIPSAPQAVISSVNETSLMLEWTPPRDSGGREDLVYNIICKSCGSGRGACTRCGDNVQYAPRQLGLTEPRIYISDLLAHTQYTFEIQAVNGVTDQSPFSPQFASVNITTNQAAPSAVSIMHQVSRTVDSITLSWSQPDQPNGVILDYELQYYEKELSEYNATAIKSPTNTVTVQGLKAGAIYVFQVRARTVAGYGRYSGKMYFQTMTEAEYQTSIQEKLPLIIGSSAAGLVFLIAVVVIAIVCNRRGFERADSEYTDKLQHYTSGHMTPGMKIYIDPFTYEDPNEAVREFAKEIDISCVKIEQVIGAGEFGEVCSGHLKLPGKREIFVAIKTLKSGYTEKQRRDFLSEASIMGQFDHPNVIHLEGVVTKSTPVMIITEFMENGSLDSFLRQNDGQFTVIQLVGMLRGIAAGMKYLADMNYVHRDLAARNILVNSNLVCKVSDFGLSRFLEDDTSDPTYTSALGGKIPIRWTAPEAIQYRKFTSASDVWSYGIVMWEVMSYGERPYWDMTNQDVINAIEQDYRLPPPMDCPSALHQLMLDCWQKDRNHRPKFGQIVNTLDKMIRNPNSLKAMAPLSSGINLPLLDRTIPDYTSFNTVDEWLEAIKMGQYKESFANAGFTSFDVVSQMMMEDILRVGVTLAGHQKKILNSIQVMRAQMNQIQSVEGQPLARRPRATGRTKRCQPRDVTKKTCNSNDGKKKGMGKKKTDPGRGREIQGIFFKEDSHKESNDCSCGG

[11] = target: Fibroblast growth factor receptor 4 (Homo sapiens, UniProt P22455); test: Inhibition of FGFR4 using poly(Glu-Tyr)4:1 as substrate after 60 mins by ELISA; outline: as §3
[12] = target: Tyrosine-protein kinase ABL1 (Homo sapiens, UniProt P00519); test: Inhibition of Abl using poly(Glu-Tyr)4:1 as substrate after 60 mins by ELISA; outline: as §3
[13] = target: Platelet-derived growth factor receptor alpha (Homo sapiens, UniProt P16234); test: Inhibition of PDGFRalpha using poly(Glu-Tyr)4:1 as substrate after 60 mins by ELISA; outline: as §3
[14] = target: Fibroblast growth factor receptor 3 (Homo sapiens, UniProt P22607); test: Inhibition of FGFR3 using poly(Glu-Tyr)4:1 as substrate after 60 mins by ELISA; outline: as §3
[15] = target: Insulin-like growth factor 1 receptor (Homo sapiens, UniProt P08069); test: Inhibition of IGF1R expressed in Bac-to-Bac Baculovirus expression system using poly(Glu-Tyr)4:1 as substrate after 60 mins by ELISA; outline: as §3
[16] = target: T1, Fibroblast growth factor receptor 1; test: Inhibition of FGFR1 in human BxPC3 cells assessed as reduction of Erk1/2 phosphorylation at 10 uM after 12 hrs by Western blot analysis; assay type: cell-based; settings: BXPC-3; outline: as §2
Target sequence in this assay (P11362 22-822 limits assumed): as the sequence (P11362 22-822 limits assumed) above

[17] = target: Vascular endothelial growth factor receptor 2 (Homo sapiens, UniProt P35968); test: Inhibition of VEGFR2 expressed in Bac-to-Bac Baculovirus expression system using poly(Glu-Tyr)4:1 as substrate after 60 mins by ELISA; outline: as §3
[18] = target: T1, Fibroblast growth factor receptor 1; test: Inhibition of b-FGF-induced FGFR1 phosphorylation in human BxPC3 cells at 1.25 uM after 12 hrs by Western blot analysis; assay type: cell-based; settings: BXPC-3; outline: as §2
Target sequence in this assay (P11362 22-822 limits assumed): as the sequence (P11362 22-822 limits assumed) above

[19] = target: T1, Fibroblast growth factor receptor 1; test: Inhibition of b-FGF-induced FGFR1 phosphorylation in human BxPC3 cells after 12 hrs by Western blot analysis; assay type: cell-based; settings: BXPC-3; outline: as §2
Target sequence in this assay (P11362 22-822 limits assumed): as the sequence (P11362 22-822 limits assumed) above

[20] = target: T1, Fibroblast growth factor receptor 1; test: Inhibition of b-FGF-induced FGFR1 phosphorylation in human BxPC3 cells at 10 uM after 12 hrs by Western blot analysis relative to control; assay type: cell-based; settings: BXPC-3; outline: as §2
Target sequence in this assay (P11362 22-822 limits assumed): as the sequence (P11362 22-822 limits assumed) above

Chain of Fibroblast growth factor receptor 2 (P21802 whole entry): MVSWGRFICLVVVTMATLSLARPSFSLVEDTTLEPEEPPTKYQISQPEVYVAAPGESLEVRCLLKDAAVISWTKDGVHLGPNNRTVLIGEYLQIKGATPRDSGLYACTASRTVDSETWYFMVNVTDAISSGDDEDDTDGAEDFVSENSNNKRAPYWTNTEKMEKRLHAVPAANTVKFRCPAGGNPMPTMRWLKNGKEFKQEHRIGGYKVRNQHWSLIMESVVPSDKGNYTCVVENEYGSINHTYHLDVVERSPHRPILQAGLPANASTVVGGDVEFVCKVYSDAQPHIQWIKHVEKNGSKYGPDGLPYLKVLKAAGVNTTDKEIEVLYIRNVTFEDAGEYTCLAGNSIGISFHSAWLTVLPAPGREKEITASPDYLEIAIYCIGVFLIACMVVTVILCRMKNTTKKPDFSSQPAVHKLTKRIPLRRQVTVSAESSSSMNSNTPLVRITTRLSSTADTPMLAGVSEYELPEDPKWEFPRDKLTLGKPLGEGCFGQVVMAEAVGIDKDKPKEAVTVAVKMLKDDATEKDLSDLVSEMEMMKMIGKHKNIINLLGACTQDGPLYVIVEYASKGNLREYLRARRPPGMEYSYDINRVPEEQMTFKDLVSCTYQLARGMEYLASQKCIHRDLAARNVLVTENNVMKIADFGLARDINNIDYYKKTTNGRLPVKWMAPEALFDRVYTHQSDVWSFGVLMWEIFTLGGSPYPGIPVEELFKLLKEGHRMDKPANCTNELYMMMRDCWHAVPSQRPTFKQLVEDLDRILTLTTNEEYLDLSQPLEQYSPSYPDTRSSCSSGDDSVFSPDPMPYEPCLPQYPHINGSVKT
Chain of Tyrosine-protein kinase ABL1 (P00519 whole entry): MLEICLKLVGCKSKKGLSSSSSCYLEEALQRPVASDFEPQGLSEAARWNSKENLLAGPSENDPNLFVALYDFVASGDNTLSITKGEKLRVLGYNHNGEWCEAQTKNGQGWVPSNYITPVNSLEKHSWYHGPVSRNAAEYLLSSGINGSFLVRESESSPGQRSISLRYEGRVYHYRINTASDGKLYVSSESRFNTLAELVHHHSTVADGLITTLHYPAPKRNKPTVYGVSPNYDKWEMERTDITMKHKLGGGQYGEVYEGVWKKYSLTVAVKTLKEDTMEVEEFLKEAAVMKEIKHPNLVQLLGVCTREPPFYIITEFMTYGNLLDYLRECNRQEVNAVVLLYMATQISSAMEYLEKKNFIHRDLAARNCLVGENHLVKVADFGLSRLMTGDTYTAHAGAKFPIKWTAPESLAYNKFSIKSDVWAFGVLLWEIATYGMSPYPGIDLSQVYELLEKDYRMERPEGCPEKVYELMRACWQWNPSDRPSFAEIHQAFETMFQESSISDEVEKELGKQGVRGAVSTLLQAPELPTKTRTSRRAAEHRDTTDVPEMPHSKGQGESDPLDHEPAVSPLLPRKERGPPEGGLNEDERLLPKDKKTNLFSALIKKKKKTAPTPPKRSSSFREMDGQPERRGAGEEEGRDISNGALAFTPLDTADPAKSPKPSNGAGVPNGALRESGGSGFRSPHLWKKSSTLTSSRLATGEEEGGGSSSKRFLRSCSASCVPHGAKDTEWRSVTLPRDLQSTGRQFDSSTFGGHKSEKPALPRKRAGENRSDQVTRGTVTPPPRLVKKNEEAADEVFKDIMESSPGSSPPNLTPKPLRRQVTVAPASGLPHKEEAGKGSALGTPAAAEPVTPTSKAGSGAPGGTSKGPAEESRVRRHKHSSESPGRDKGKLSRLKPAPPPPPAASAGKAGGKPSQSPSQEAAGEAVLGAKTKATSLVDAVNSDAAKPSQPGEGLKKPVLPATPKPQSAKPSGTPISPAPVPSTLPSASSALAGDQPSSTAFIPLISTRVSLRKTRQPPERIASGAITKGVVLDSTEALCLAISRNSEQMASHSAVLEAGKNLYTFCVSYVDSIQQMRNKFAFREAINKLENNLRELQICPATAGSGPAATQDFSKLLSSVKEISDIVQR
Chain of Fibroblast growth factor receptor 4 (P22455 whole entry): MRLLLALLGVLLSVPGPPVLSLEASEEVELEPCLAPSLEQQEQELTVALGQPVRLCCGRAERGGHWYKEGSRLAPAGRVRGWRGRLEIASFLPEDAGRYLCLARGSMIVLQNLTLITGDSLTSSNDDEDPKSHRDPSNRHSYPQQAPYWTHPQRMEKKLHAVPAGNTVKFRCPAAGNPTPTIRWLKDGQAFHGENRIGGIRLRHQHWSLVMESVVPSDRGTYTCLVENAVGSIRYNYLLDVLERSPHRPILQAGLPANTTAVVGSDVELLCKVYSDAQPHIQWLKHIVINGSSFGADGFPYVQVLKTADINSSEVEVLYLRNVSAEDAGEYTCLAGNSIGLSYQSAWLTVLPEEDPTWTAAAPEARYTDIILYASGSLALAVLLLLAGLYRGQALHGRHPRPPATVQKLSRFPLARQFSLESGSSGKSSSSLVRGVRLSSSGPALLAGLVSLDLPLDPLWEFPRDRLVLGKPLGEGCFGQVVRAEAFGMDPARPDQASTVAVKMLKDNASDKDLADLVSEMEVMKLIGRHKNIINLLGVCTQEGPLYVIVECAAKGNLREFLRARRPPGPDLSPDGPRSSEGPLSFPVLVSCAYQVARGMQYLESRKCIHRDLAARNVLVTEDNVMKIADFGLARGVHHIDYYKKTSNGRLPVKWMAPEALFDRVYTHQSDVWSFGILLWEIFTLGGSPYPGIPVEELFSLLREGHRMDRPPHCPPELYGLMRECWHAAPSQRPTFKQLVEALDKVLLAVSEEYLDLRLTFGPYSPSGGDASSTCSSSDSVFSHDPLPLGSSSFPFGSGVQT

IC50 (BXPC-3) [µM] | IC50 [1] [µM] | Compound | IC50 (T-24) [µM] | IC50 (WI-38) [µM] | also measured
38.5 | 0.424 | C=CCSc1ccc2c3c(cccc13)C1=NC(=O)C(C(=O)OCC(=O)OCC(F)(F)C(F)(F)F)=C12 | 86.4 | 45.6 | –
4.8 | 0.019 | C=CCOC(=O)C1=C2C(=NC1=O)c1cccc3cccc2c13 | 3.9 | 20.6 | inhibition [2]: inactive; inhibition [3]: Dose-dependent effect
2.5 | 0.216 | C=CCOC(=O)C1=C2C(=NC1=O)c1cccc3c(SCC=C)ccc2c13 | 6.6 | 19.7 | –
– | > 10 | N#CC1=C2C(=NC1=O)c1cccc3c(SCCN4CCSC4)ccc2c13 | – | – | –
– | > 10 | N#CC1=C2C(=NC1=O)c1cccc3c(SCCO)ccc2c13 | – | – | –
– | > 10 | CC1OCCC1Sc1ccc2c3c(cccc13)C1=NC(=O)C(C#N)=C12 (stereo not given) | – | – | –
12.9 | > 10 | C=CCOC(=O)C1=C2C(=NC1=O)c1cccc3c(SCCC)ccc2c13 | 13.1 | 33.2 | Activity (Calf thymus DNA): Active
– | 2.1 | CCOC(=O)C1=C2C(=NC1=O)c1cccc3c(SCCc4cnccn4)ccc2c13 | – | – | –
4.7 | 0.074 | CCOC(=O)C1=C2C(=NC1=O)c1cccc3cccc2c13 | 2.9 | 6.2 | IC50 [4]: > 10 µM; IC50 [5]: > 10 µM; IC50 [6]: 3.2 µM; IC50 (Ephrin type-A receptor 2): > 10 µM; IC50 [7]: > 10 µM; IC50 [8]: > 10 µM; IC50 [9]: > 10 µM; IC50 [10]: > 10 µM; inhibition [2]: inactive; IC50 (Ephrin type-B receptor 2): > 10 µM; IC50 [11]: > 10 µM; IC50 [12]: > 10 µM; IC50 [13]: > 10 µM; IC50 [14]: 4.6 µM; IC50 [15]: > 10 µM; inhibition [3]: Dose-dependent effect; inhibition [16]: Active; IC50 [17]: > 10 µM
5.8 | > 10 | CCCSc1ccc2c3c(cccc13)C1=NC(=O)C(C(=O)OCC)=C12 | 1.7 | 9.6 | Activity (Calf thymus DNA): Active
– | > 10 | CC(C)Sc1ccc2c3c(cccc13)C1=NC(=O)C(C#N)=C12 | – | – | –
25 | 4.5 | N#CC1=C2C(=NC1=O)c1cccc3cccc2c13 | 13.3 | 21.7 | –
2.5 | 0.485 | C=CCSc1ccc2c3c(cccc13)C1=NC(=O)C(C(=O)OCC)=C12 | 0.7 | 4.6 | inhibition [18]: Active; inhibition [19]: Dose-dependent effect; inhibition [2]: inactive; inhibition [20]: Active; inhibition [16]: Active
– | > 10 | CCOC(=O)C1=C2C(=NC1=O)c1cccc3c(SC4CCOC4C)ccc2c13 (stereo not given) | – | – | –
